The text below walks through data of ChEMBL document CHEMBL4513216, “Probing the Open Global Health Chemical Diversity Library for Multistage-Active Starting Points for Next-Generation Antimalarials” (ACS Infect Dis, 2020).

The data set in a line: Toxicity liver stage against HepG2, at 10uM. In kind it is cell-based. Also on record: test concentration 10 uM, cell line HepG2-A16-CD81EGFP. Conditions: human, HepG2-A16-CD81EGFP cells; read-out: INHIBITION
In short, it runs like this: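 Uninfected HepG2-A16-CD81EGFP cells, 3 × 10^3 per well, 1536-well, plated on prespotted compound at 10 μM final, parasite-free screening media added to match infected plates; puromycin 10 μM positive, DMSO 0.5% negative; run in parallel with 48 h PbLuc assay at 37 °C, 5% CO2; viability by CellTiter-Glo luminescence, normalized to controls.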
Turning to `CNC(=O)C(C)(C)N1CCC[C@H]1C(=O)NCCN1CCOCC1`, the cytotoxicity at 10 µM turned out to be 3.29%.

In the case of `CC(C)(C)OC(=O)Cn1cccc(S(=O)(=O)N2CCCCCC2)c1=O`, the cytotoxicity at 10 µM was -2.28%.

In the case of `Cc1nccn1-c1ccc(=O)n(CCNC(=O)Cc2ccccc2)n1`, the cytotoxicity at 10 µM was -4.17%.

As for `CC(=O)N1CCCC2(CCN(Cc3ccc(Cl)c(F)c3)C2)C1` (stereo not drawn), the cytotoxicity at 10 µM turned out to be 9.58%.

As for `Cn1cnc(S(=O)(=O)N2CCO[C@H]3[C@H](OCC4CC4)CC[C@@H]32)c1`, the cytotoxicity at 10 µM is 8.31%.

Consider `Cc1cc(C(=O)N2CCc3c(CN(C)C)nn(C)c3C2)[nH]n1`, for which the cytotoxicity at 10 µM was -3.25%.

Consider `O=c1[nH]c2nc(NC3CC3)ncc2c(=O)n1-c1ccc(F)cc1`, for which the cytotoxicity at 10 µM is -4.06%.

Turning to `CC(C)NC(=O)[C@H]1CN(Cc2ccccc2)C[C@@H]1C(=O)c1ccccc1`, the cytotoxicity at 10 µM is 7.84%.

On to `Cc1noc(C)c1-c1cccc(C2CN(S(=O)(=O)N(C)C)CCO2)n1` (stereo not drawn), for which the cytotoxicity at 10 µM amounted to 11.4%.

In the case of `Cc1ncccc1C(=O)N1CCC2(CCc3ccccc3C(=O)N2)C1` (stereo not drawn), the cytotoxicity at 10 µM is 4.28%.

Take `Cc1cc(C(=O)NCC2SCCc3ccccc32)no1` (stereo not drawn): the cytotoxicity at 10 µM was 3.41%.

As to `CC(C)OCCC(=O)NCC(c1c(F)cccc1F)N(C)C` (stereo not drawn), the cytotoxicity at 10 µM was -1.19%.

Consider `CC1CCN(Cc2ccccc2CNC(=O)C2CNC(=O)N2)CC1` (stereo not drawn), for which the cytotoxicity at 10 µM stood at 2.16%.

In the case of `CC1(C)CN(C(CNS(C)(=O)=O)c2ccc(Cl)cc2)CCO1` (stereo not drawn), the cytotoxicity at 10 µM was 9.12%.

As to `COc1ccc(Br)c(NC(=O)NCc2ncnn2C)c1`, the cytotoxicity at 10 µM came to 5.41%.

As for `Cc1cnn(CC2CCCCN2C(=O)Cn2nc(C)c(Cl)c2C)c1` (stereo not drawn), the cytotoxicity at 10 µM is -6.24%.

On to `CCn1ccnc1CN1CCN(CCc2ccccn2)CC1C` (stereo not drawn), for which the cytotoxicity at 10 µM is -8.74%.

Consider `CC(C)(O)CN1CCN(C(=O)C2CSc3ccccc3O2)CC1` (stereo not drawn), for which the cytotoxicity at 10 µM was 2.16%.

Turning to `Cc1noc(C)c1CCCNC(=O)C1CCN(C(=O)C2CCC2)CC1`, the cytotoxicity at 10 µM stood at 3.72%.

Consider `COCC1CCN(S(=O)(=O)NCC2COc3ccccc3C2)CC1` (stereo not drawn), for which the cytotoxicity at 10 µM was 7.64%.

Turning to `O=C(c1cc(Cl)cc2cccnc12)N1CCN(CCO)CC1`, the cytotoxicity at 10 µM is -2.07%.

As for `CCc1nnc(NC(=O)Cc2c(C)nc(C)[nH]c2=O)s1`, the cytotoxicity at 10 µM is -14.4%.

As for `CCc1ccc(C(=O)N2CCN(CCS(C)(=O)=O)CC2)o1`, the cytotoxicity at 10 µM is -8.03%.

`CC(CNCc1ccc(F)cc1)Oc1ccccn1` (stereo not drawn): the cytotoxicity at 10 µM turned out to be 6.97%.

Consider `CC(C)NC(=O)CC1COC2(CCN(Cc3cccnc3)CC2)C1` (stereo not drawn), for which the cytotoxicity at 10 µM was 0.405%.

Consider `Cc1ccc(CN2CC[C@H]3[C@H]2CCN3S(=O)(=O)C2CC2)s1`, for which the cytotoxicity at 10 µM turned out to be 7.74%.

Take `O=C(NC1CC1)[C@@H]1CN(Cc2ccc3c(c2)OCO3)C[C@H]2OCC[C@H]21`: the cytotoxicity at 10 µM was -1.79%.

Take `CN(C)CCN1CCC2(CCN(C(=O)c3ccncc3)CC2)C1=O`: the cytotoxicity at 10 µM turned out to be 0.0515%.

Take `Cc1noc(C)c1CN1C[C@H](C)[C@]2(CCN(Cc3cccnc3)C2=O)C1`: the cytotoxicity at 10 µM was 4.59%.

For the compound `c1cnc(N2CC3(CCN(Cc4cccnc4)C3)C2)nc1`, the cytotoxicity at 10 µM is -4.87%.

Take `CO[C@@H]1CCN(S(=O)(=O)N(C)C)[C@@H]2CN(Cc3ccncc3)C[C@@H]21`: the cytotoxicity at 10 µM was 15.1%.

As to `CCn1ncc2c1C(COCC1CC1)N(Cc1ccccn1)CC2` (stereo not drawn), the cytotoxicity at 10 µM came out at 10.9%.

In the case of `CCn1ncc2c1C(COCC1CC1)N(Cc1nccs1)CC2` (stereo not drawn), the cytotoxicity at 10 µM stood at 10.6%.

As for `CC(C)NC(=O)CC1COC2(CCN(Cc3ccsc3)CC2)C1` (stereo not drawn), the cytotoxicity at 10 µM was -1.6%.

For `Cc1ccc(CN2CC[C@H]3NC(=O)CC[C@@H]32)o1`, the cytotoxicity at 10 µM is -5.28%.

Turning to `CN(C)Cc1nc2c(o1)CN(C(=O)NCc1cccc(F)c1)C2`, the cytotoxicity at 10 µM came to 5.32%.

As for `CC=C(C)C(=O)NS(=O)(=O)c1ccc(C(F)(F)F)cn1`, the cytotoxicity at 10 µM turned out to be 3.95%.

As to `CC(C)NC(=O)CC1[C@H]2CN(C(=O)Cc3ccccn3)C[C@@H]12` (stereo partly drawn), the cytotoxicity at 10 µM came to 12%.
